From ChEMBL document CHEMBL4321868, “Scaffold Simplification Strategy Leads to a Novel Generation of Dual Human Immunodeficiency Virus and Enterovirus-A71 Entry Inhibitors” (J Med Chem, 2020)
Activity calls are given as the source filed them. The calls are words filed in the database; no cut-off is given here.

Legend:
[1] = system: Human immunodeficiency virus 1; assay: Antiviral activity against HIV1 NL4.3 infected in human MT4 cells assessed as reduction in virus-induced cytopathic effect preincubated for 30 mins followed by viral infection and measured after 5 days by MTS assay; type: functional, organism-based; conditions: Human immunodeficiency virus 1, NL4.3, MT4
[2] = Cytotoxicity against human MT4 cells assessed as reduction in cell viability measured after 5 days by MTS/PES assay; type: cell-based
Procedure, shortened: (§1)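 MT-4 cells (RPMI-1640, 10% FCS, 1% L-glutamine) pre-incubated 30 min at 37 °C with compound, then infected with HIV-1 NL4.3 or HIV-2 ROD according to stock TCID50. After 5 days, CPE scored microscopically and viability read by MTS/PES at A490 to derive EC50; cytotoxicity measured by MTS/PES at 5 days in the same cells. SI = CC50/EC50. Mean ± S.D. of at least 3 experiments.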

[3] = Selectivity index, ratio of CC50 for human MT4 cells to EC50 for HIV1 NL4.3 infected in human MT4 cells; type: toxicity, cell-based; conditions: read-out: Ratio CC50/EC50; procedure, shortened: as §1
[4] = system: Human immunodeficiency virus 1; assay: Antiviral activity against HIV1 3B infected in human MT4 cells assessed as reduction in p24 production at 20 uM incubated for 1 hr prior to viral infection followed by compound washout and measured 8 hrs post-infection by ELISA; type: functional, organism-based
[5] = target: Envelope glycoprotein gp160 (Human immunodeficiency virus 1) (UniProt Q6QLK5); assay: Binding affinity to recombinant HIV1 3B gp120 by SPR analysis
[6] = target: Envelope glycoprotein gp160 (Human immunodeficiency virus 1) (UniProt Q6QLK5); assay: (§2) Inhibition of biotinylated-heparin binding to recombinant HIV1 3B gp120 by SPR analysis
Procedure, shortened: (§3)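 SPR at 25 °C in PBS with 5% DMSO, 0.005% Tween20, pH 7.4. Minimally biotinylated heparin captured (880 RU) on streptavidin chip. Recombinant HIV-1 IIIB gp120 (10 nM) alone or premixed with a compound concentration range injected 2 min at 10 μl/min; regenerated with 1 M NaCl/10 mM NaOH. Double-referenced; RU converted to % inhibition vs gp120 alone; nonlinear fit, three experiments.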

[7] = target: Envelope glycoprotein gp160 (Human immunodeficiency virus 1, UniProt Q6QLK5); assay: as §2; procedure, shortened: as §3
Enterovirus A71 [8] = assay: Antiviral activity against Enterovirus A 71 BrCr infected in human RD cells assessed as reduction in virus-induced cytopathic effect preincubated for 1 day followed by viral infection and measured after 3 days by MTS/PMS method; type: functional, organism-based; conditions: strain BRCR
Procedure, shortened: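 RD cells seeded in 96-well plates; next day serial compound dilutions plus virus at low MOI added. Incubation at 37 °C, 5% CO₂ until full CPE in untreated infected controls (3 days). Viability read by MTS/PMS; EC50 as 50% inhibition of virus-induced death from dose-response curves. CC50 from uninfected treated cells in the same setup; SI = CC50/EC50.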

[9] = Selectivity index, ratio of CC50 for human RD cells to EC50 for Enterovirus A71 BrCr infected in human RD cells; type: toxicity, cell-based; conditions: read-out: Ratio CC50/EC50
Procedure, shortened: (§4)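 RD cells seeded in 96-well plates; next day serial compound dilutions plus virus at low MOI added. Incubation at 37 °C, 5% CO₂ until full CPE in untreated infected controls (3 days). CC50 from uninfected treated cells in the same setup; SI = CC50/EC50.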

Enterovirus A71 [10] = assay: Antiviral activity against Enterovirus A71 genotype B2 11316 infected in human RD cells assessed as reduction in virus-induced cytopathic effect preincubated for 1 day followed by viral infection and measured after 3 days by MTS/PMS method; type: functional, organism-based; conditions: Enterovirus A, genotype B2 11316, RD; procedure, shortened: as §4
Enterovirus A71 [11] = assay: Antiviral activity against Enterovirus A71 genotype B5 TW/70902/08 infected in human RD cells assessed as reduction in virus-induced cytopathic effect preincubated for 1 day followed by viral infection and measured after 3 days by MTS/PMS method; type: functional, organism-based; conditions: Enterovirus A, genotype B5 TW/70902/08, RD; procedure, shortened: as §4
Enterovirus A71 [12] = assay: Antiviral activity against Enterovirus A71 genotype C2 H08300 461812 infected in human RD cells assessed as reduction in virus-induced cytopathic effect preincubated for 1 day followed by viral infection and measured after 3 days by MTS/PMS method; type: functional, organism-based; conditions: Enterovirus A, genotype C2 H08300 461812, RD; procedure, shortened: as §4
Enterovirus A71 [13] = assay: Antiviral activity against Enterovirus A71 genotype C4 TW/1956/05 infected in human RD cells assessed as reduction in virus-induced cytopathic effect preincubated for 1 day followed by viral infection and measured after 3 days by MTS/PMS method; type: functional, organism-based; conditions: Enterovirus A, genotype C4 TW/1956/05, RD; procedure, shortened: as §4
RD [14] = assay: Cytotoxicity against human RD cells assessed as adverse effect on cell; type: cell-based
RD [15] = assay: Cytotoxicity against human RD cells assessed as induction of cell morphological changes; type: cell-based
[16] = Selectivity ratio of EC50 for Enterovirus A 71 BrCr infected in human RD cells to EC50 for Enterovirus A 71 genotype C4 TW/1956/05 infected in human RD cells; type: functional
[17] = Selectivity ratio of EC50 for Enterovirus A 71 BrCr infected in human RD cells to EC50 for Enterovirus A 71 genotype B2 11316 infected in human RD cells; type: functional
Enterovirus A71 [18] = assay: Antiviral activity against Enterovirus A 71 BrCr infected in human RD cells assessed as reduction in viral RNA level at 20 uM preincubated for 1 hr followed by viral infection and measured 8 hrs post-infection by RT-qPCR analysis relative to control; type: functional, strain BRCR; design: scale not given: the % may be the effect or the level left
Procedure, shortened: (§5)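 RD cells grown to confluence; compound at 20 μM in 2% FBS medium added 1 h before or 1, 2, 4 h after EV-A71 BrCr infection (MOI 1). Pirodavir 20 μM as entry-inhibitor reference; infected untreated cells as controls. At 8 h post-infection, intracellular RNA isolated and viral RNA quantified by RT-qPCR.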

Enterovirus A71 [19] = assay: Antiviral activity against Enterovirus A 71 BrCr infected in human RD cells assessed as reduction in viral RNA level at 20 uM treated 1 to 4 hrs post-infection and measured 8 hrs post-infection by RT-qPCR analysis; type: functional, strain BRCR; design: scale not given: the % may be the effect or the level left; procedure, shortened: as §5
Enterovirus A71 [20] = assay: Antiviral activity against Enterovirus A 71 BrCr infected in human RD cells assessed as reduction in viral RNA level at 20 uM administered at onset of infection measured 8 hrs post-infection by RT-qPCR analysis relative to control; type: functional, strain BRCR; design: scale not given: the % may be the effect or the level left
[21] = system: Human immunodeficiency virus 1; assay: Antiviral activity against HIV1 3B infected in human MT4 cells assessed as reduction in p24 production at 20 uM administered at onset of infection measured 8 hrs post-infection by ELISA; type: functional, organism-based
Enterovirus A71 [22] = assay: Antiviral activity against Enterovirus A 71 BrCr harboring VP1 S184T mutant infected in human RD cells assessed as reduction in virus-induced cytopathic effect preincubated for 1 day followed by viral infection and measured after 3 days by MTS/PMS method; type: functional, organism-based, strain BRCR
Enterovirus A71 [23] = assay: Antiviral activity against Enterovirus A 71 BrCr harboring VP1 P246S mutant infected in human RD cells assessed as reduction in virus-induced cytopathic effect preincubated for 1 day followed by viral infection and measured after 3 days by MTS/PMS method; type: functional, organism-based, strain BRCR
Enterovirus A71 [24] = assay: Antiviral activity against Enterovirus A 71 BrCr harboring VP1 S184T/P246S mutant infected in human RD cells assessed as reduction in virus-induced cytopathic effect preincubated for 1 day followed by viral infection and measured after 3 days by MTS/PMS method; type: functional, organism-based, strain BRCR
HeLa = assay: Binding affinity to capsid protein VP1 five fold axis in Enterovirus A71 genotype B2 11316 infected in human HeLa cells at 20 uM measured after 1 hr by cryo-electron microscopic analysis; type: cell-based
[25] = Selectivity index, ratio of CC50 for human MT4 cells to EC50 for HIV-1 NL4.3 infected in human MT4 cells
[26] = system: Human immunodeficiency virus 2; assay: Antiviral activity against HIV-2 ROD infected in human MT4 cells assessed as reduction in virus-induced cytopathic effect preincubated for 30 mins followed by viral infection and measured after 5 days by MTS assay; conditions: Human immunodeficiency virus 2, ISOLATE ROD

Envelope glycoprotein gp160 (Human immunodeficiency virus 1), sequence (Q6QLK5 1-814): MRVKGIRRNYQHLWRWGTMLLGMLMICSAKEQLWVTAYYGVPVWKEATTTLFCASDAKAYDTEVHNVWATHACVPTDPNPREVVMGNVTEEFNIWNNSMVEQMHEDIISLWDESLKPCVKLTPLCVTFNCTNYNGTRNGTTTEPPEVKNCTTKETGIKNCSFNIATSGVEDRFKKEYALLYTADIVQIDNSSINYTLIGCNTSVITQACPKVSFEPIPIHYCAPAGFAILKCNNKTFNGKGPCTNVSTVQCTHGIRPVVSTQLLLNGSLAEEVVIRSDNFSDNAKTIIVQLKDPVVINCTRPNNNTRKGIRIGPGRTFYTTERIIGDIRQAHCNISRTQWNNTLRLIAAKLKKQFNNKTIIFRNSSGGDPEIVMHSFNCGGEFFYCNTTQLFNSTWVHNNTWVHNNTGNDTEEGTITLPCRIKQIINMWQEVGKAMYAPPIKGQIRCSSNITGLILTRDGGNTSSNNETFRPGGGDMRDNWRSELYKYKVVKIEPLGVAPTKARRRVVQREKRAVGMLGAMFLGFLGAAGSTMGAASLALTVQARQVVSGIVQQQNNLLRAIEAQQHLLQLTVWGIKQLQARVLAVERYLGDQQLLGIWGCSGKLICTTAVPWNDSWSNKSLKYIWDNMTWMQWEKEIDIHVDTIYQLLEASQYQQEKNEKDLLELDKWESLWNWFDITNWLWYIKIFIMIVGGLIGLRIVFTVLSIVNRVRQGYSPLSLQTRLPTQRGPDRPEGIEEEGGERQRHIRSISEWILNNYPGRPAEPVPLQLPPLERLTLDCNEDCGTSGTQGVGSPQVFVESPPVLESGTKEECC
Envelope glycoprotein gp160, sequence (Q6QLK5 whole entry): as the sequence (Q6QLK5 1-814) above

O=C(CCC(CCC(=O)NC(Cc1c(-c2cc(C(=O)O)cc(C(=O)O)c2)[nH]c2ccccc12)C(=O)O)(CCC(=O)NC(Cc1c(-c2cc(C(=O)O)cc(C(=O)O)c2)[nH]c2ccccc12)C(=O)O)[N+](=O)[O-])NC(Cc1c(-c2cc(C(=O)O)cc(C(=O)O)c2)[nH]c2ccccc12)C(=O)O (stereo not drawn)
EC50 [1]: 270 nM | CC50 at 120 h [2]: > 100000 nM | selectivity ratio [3]: > 370 | Activity [4]: Active | Activity [5]: Dose-dependent effect | inhibition [6]: Dose-dependent effect | IC50 [7]: 982 nM | EC50 (Enterovirus A71 [8]): 350 nM | EC90 (Enterovirus A71 [8]): 550 nM | selectivity ratio [9]: > 203 | EC50 (Enterovirus A71 [10]): 179 nM | EC50 (Enterovirus A71 [11]): 81 nM | EC50 (Enterovirus A71 [12]): 57 nM | EC50 (Enterovirus A71 [13]): 38 nM | Activity (RD [14]): Non-Toxic | Activity (RD [15]): Non-Toxic | Ratio EC50 [16]: 9 | Ratio EC50 [17]: 2 | Activity (Enterovirus A71 [18]): 100% | Activity (Enterovirus A71 [19]): 0% | Activity (Enterovirus A71 [20]): 100% | Activity [21]: Active | EC50 (Enterovirus A71 [22]): 2350 nM | EC50 (Enterovirus A71 [23]): 1960 nM | EC50 (Enterovirus A71 [24]): 2180 nM | Activity (HeLa): Active | selectivity ratio [25]: > 370 | EC50 [26]: 630 nM
